Key:
[1] = Dissociation constants determined by potentiometry at 25 degree celsius (phenolic group); type: physicochemical
Outline: (§1)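 Potentiometric titration at 25 ± 1 °C with ionic strength held at 0.1 M by KCl. Excess HCl added, then back-titrated with 0.01 N NaOH. Curves run in triplicate. pKa derived by non-logarithmic linearization of the titration curve, corrected for dilution during titration.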

[2] = Dissociation constants determined by potentiometry at 25 degree celsius (Amino group); type: physicochemical; outline: as §1
[3] = The isoelectric point (pI) as the arithmetic mean of pKa1 and pKa2; type: physicochemical
[4] = Percent of zwitter ion formed, was determined at pH 7.4; type: ADME

| Compound | PKa1 [1] | PKa2 [2] | pI [3] | Z [4] [%] |
| --- | --- | --- | --- | --- |
| CCN1CCC[C@H]1CNC(=O)c1c(OC)ccc([N+](=O)[O-])c1O | 5.81 | 9.16 | 7.49 | 96 |
| CCc1cc(Cl)c(O)c(C(=O)NC[C@@H]2CCCN2CC)c1OC | 6.88 | 9.6 | 8.24 | 76 |
| CCN1CCC[C@H]1CNC(=O)c1c(O)c(Br)cc(Br)c1OC | 5.94 | 9.18 | 7.56 | 95 |
| COc1c(Cl)cc(Cl)c(O)c1C(=O)NC1CCN(C)CC1 | 5.96 | 9.12 | 7.54 | 95 |
| CCN1CCC[C@H]1CNC(=O)c1c(O)cccc1OC | 8.7 | 9.56 | 9.13 | 5 |

More lines, now with the values ahead:

| PKa1 [1] | PKa2 [2] | pI [3] | Z [4] [%] | Compound |
| --- | --- | --- | --- | --- |
| 8.71 | 9.57 | 9.14 | 5 | CCc1ccc(OC)c(C(=O)NC[C@@H]2CCCN2CC)c1O |
| 7.13 | 9.66 | 8.4 | 65 | CCN1CCC[C@H]1CNC(=O)c1c(OC)ccc(Cl)c1O |
| 7.28 | 9.55 | 8.42 | 56 | CCc1cc(CC)c(OC)c(C(=O)NC[C@@H]2CCCN2CC)c1O |
| 6.93 | 9.67 | 8.3 | 74 | CCc1cc(Cl)c(OC)c(C(=O)NC[C@@H]2CCCN2CC)c1O [ETICLOPRIDE] |
| 5.81 | 9.21 | 7.51 | 96 | CCN1CCC[C@H]1CNC(=O)c1c(O)c(Cl)cc(Cl)c1OC [RACLOPRIDE] |
